From ChEMBL document CHEMBL1806428, “Design and synthesis of spiro derivatives of parthenin as novel anti-cancer agents” (Eur J Med Chem, 2011)
The source made the active and inactive calls. The rule behind the calls is not given here.

Experiments:
Ehrlich [1] = test: Antitumor activity against mouse EAC cells transplanted in ip dosed Swiss albino mouse assessed as tumor growth inhibition administered for 9 days; assay type: functional, organism-based
In short: (§1)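 EAC ascites model: mice of the same sex, 20 ± 3 g, injected intraperitoneally with 1 × 10^7 cells from a donor bearing 8–10 day old ascites tumor (day 0). Randomised the next day, 7 per test group and 10 controls. Doses were suspended in 1% gum acacia and given i.p. for nine consecutive days; controls received saline 0.2 mL i.p. On day 12, ascitic fluid volume and tumor cell count were measured, and % inhibition was calculated from cell number versus control.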

Mus musculus [2] = test: Toxicity in Swiss albino mouse transplanted with mouse EAC cells assessed as mortality at 25 mg/kg, ip administered for 9 days measured on day 2nd; assay type: organism-based, Ehrlich; parameters: dose 25 mg/kg, route intraperitoneal; conditions: in vivo, 216 h; in short: as §1
Mus musculus [3] = test: Toxicity in Swiss albino mouse transplanted with mouse EAC cells assessed as mortality at 50 mg/kg, ip administered for 9 days measured on day 3rd; assay type: organism-based, Ehrlich; parameters: dose 50 mg/kg, route intraperitoneal; conditions: in vivo, 216 h; in short: as §1
[4] = Antitumor activity against mouse EAC cells transplanted in Swiss albino mouse assessed as decrease in astic fluid volume at 10 mg/kg, ip administered for 9 days (reference value: 4.57+/-0.39 mL); assay type: functional, Ehrlich; conditions: route intraperitoneal; in short: as §1
Mus musculus [5] = test: Toxicity in Swiss albino mouse transplanted with EAC cells assessed as mortality at 25 mg/kg, ip administered for 9 days measured on day 4th; assay type: organism-based, Ehrlich; parameters: dose 25 mg/kg, route intraperitoneal; conditions: in vivo, 216 h; in short: as §1
Mus musculus [6] = test: Toxicity in Swiss albino mouse transplanted with EAC cells assessed as mortality at 50 mg/kg, ip administered for 9 days measured on day 2nd; assay type: organism-based, Ehrlich; parameters: dose 50 mg/kg, route intraperitoneal; conditions: in vivo, 216 h; in short: as §1
Ehrlich [7] = test: Antitumor activity against mouse EAC cells transplanted in Swiss albino mouse assessed as decrease in tumor cells in ascetic fluid at 10 mg/kg, ip administered for 9 days (reference value: 4.57+/-0.39 mL); assay type: functional, organism-based; parameters: dose 10 mg/kg; in short: as §1
[8] = Antitumor activity against mouse EAC cells transplanted in Swiss albino mouse assessed as tumor growth inhibition at 10 mg/kg, ip administered for 9 days (reference value: 4.57+/-0.39 mL); assay type: functional; conditions: Ehrlich, 216 h, route intraperitoneal, read-out: GI; in short: as §1
Mus musculus [9] = test: Toxicity in ip dosed Swiss albino mouse transplanted with mouse EAC cells assessed as mortality administered for 9 days; assay type: organism-based, Ehrlich; conditions: in vivo, 216 h; in short: as §1
SW-620 [10] = test: Cytotoxicity against human SW620 cells assessed as cell growth after 48 hrs by sulforhodamine B assay; assay type: functional, cell-based; conditions: Homo sapiens, SW-620, 48 h
In short: (§2)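 Log-phase cells seeded at 10^4/well and allowed to attach for 24 h at 37 °C, 5% CO2. Exposed for 48 h to 0.1–100 (1:10 serial dilutions), four replicate wells per condition. Fixed with cold 50% TCA for 1 h at 4 °C, stained with sulforhodamine B, dye dissolved in Tris, OD read at 540 nm. Blank-subtracted growth expressed relative to untreated cells (100%); IC50 reported.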

DU-145 = test: Cytotoxicity against human DU145 cells assessed as cell growth after 48 hrs by sulforhodamine B assay; assay type: functional, cell-based; conditions: Homo sapiens, DU-145, 48 h; in short: as §2
PC-3 = test: Cytotoxicity against human PC3 cells assessed as cell growth after 48 hrs by sulforhodamine B assay; assay type: functional, cell-based; conditions: Homo sapiens, PC-3, 48 h; in short: as §2
[11] = Antitumor activity against mouse Ehrlich Ascites tumor xenografted in Swiss albino mouse assessed as decrease in tumor weight at 10 mg/kg, ip administered for 9 days (reference value: 1708+/-51.07 mg); assay type: functional; conditions: route intraperitoneal
Mus musculus [12] = test: Toxicity in Swiss albino mouse model of Ehrlich Ascites tumor assessed as mortality at 25 mg/kg, ip administered for 9 days measured on fourth day; assay type: organism-based; parameters: dose 25 mg/kg, route intraperitoneal; conditions: in vivo, 216 h
Mus musculus [13] = test: Toxicity in Swiss albino mouse model of Ehrlich Ascites tumor assessed as mortality at 50 mg/kg, ip administered for 9 days measured on second day; assay type: organism-based; parameters: dose 50 mg/kg, route intraperitoneal; conditions: in vivo, 216 h
[14] = Antitumor activity against mouse Ehrlich Ascites tumor xenografted in Swiss albino mouse assessed as tumor growth inhibition at 10 mg/kg, ip administered for 9 days measured on day 13; assay type: functional; conditions: route intraperitoneal, read-out: GI
SW-620 [15] = test: Induction of apoptosis in human SW620 cells assessed as DNA fragmentation at 5 uM after 6 hrs by gel electrophoresis; assay type: functional, cell-based
SW-620 [16] = test: Cell cycle arrest in human SW620 cells assessed as increase in sub-G1 DNA content at 5 uM after 24 hrs using propidium iodide staining by flow cytometry (reference value: 3.45%); assay type: functional
[17] = Antitumor activity against mouse Ehrlich Ascites tumor xenografted in Swiss albino mouse assessed as tumor growth inhibition at 20 mg/kg, ip administered for 9 days measured on day 13; assay type: functional; conditions: route intraperitoneal, read-out: GI
[18] = Antitumor activity against mouse Ehrlich Ascites tumor xenografted in Swiss albino mouse assessed as decrease in tumor weight at 20 mg/kg, ip administered for 9 days (reference value: 1708+/-51.07 mg); assay type: functional; conditions: route intraperitoneal
[19] = Partition coefficient, log P of the compound; assay type: physicochemical; conditions: octanol/water

For `C=C1C(=O)O[C@@H]2[C@H]1CC[C@H](C)[C@]1(O)C=CC(=O)[C@@]21C` [PARTHENIN], the “growth inhibition (GI)” value (Ehrlich [1]) was “Dose-dependent effect”, the Activity (Mus musculus [2]) was “Toxic” and the Activity (Mus musculus [3]) was “Toxic”. The Activity [4] was 3.92 mL, the Activity (Mus musculus [5]) was “Toxic” and the Activity (Mus musculus [6]) was “Toxic”. For the same molecule, the Activity (Ehrlich [7]) was “Active”, the inhibition in vivo at 10 mg/kg [8] was 12% and the Activity (Mus musculus [9]) was “Toxic”. For the same molecule, the IC50 (SW-620 [10]) was 38.7 µM, the IC50 (DU-145) was 31.1 µM and the IC50 (PC-3) was 40.3 µM. For the same molecule, the Activity [11] was 1542.86 mg, the Activity (Mus musculus [12]) was “Toxic” and the Activity (Mus musculus [13]) was “Toxic”. The inhibition in vivo at 10 mg/kg [14] was 9.69%.
In the case of `CC[C@@]1(O)C(=O)OCc2c1cc1n(c2=O)Cc2cc3ccccc3nc2-1` [CAMPTOTHECIN], the Activity (SW-620 [15]) is reported as “Active” and the Activity (SW-620 [16]) is reported as 60%.
With `O=c1[nH]cc(F)c(=O)[nH]1` [FLUOROURACIL] the inhibition in vivo at 20 mg/kg [17] was 51.3% and the Activity [18] was 832.28 mg.
In the case of `C[C@H]1CC[C@@H]2[C@@H](OC(=O)[C@]23CN3c2ccccc2)[C@]2(C)C(=O)C=C[C@@]12O`, the logP [19] is reported as 1.38, the IC50 (SW-620 [10]) is reported as 87.7 µM and the IC50 (DU-145) is reported as 31.4 µM. For the same molecule, the IC50 (PC-3) was 10.6 µM.
